Assay outcomes deposited in PubChem BioAssay by several laboratories.
EBV gp42 inh = inhibitors of Epstein-Barr virus glycoprotein 42. inhibition, % (tested at 21.74 µM). 220,000 compounds, 0.42% hits. Fluorescence polarization binding assay, mP read-out. Q1HVG2; in the data active = inhibition above about 50%
Target sequence (Q1HVG2 whole entry, looked up): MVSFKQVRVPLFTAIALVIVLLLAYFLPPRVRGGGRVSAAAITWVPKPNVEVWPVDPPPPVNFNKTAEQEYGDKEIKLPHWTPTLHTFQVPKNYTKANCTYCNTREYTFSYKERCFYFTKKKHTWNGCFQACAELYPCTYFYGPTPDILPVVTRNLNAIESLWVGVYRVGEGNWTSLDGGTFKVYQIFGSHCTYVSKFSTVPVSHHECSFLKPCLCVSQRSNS
MPTP inh = blocks calcium-induced mitochondrial swelling; isolated mouse mitochondria, Ca2+ swelling absorbance, 30 min; inhibition, % at 10 µM; 360,000 compounds, 1.4% hits; AID 602449;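 active = inhibition of 50% or more, scaled per plate between neutral and stimulator controls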;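 note: 0% = DMSO wells given calcium and 100% = 1 mM EGTA wells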
NR3A LBD binder = modulators (binders) of human NR3A ligand-binding domain; NR3A LBD differential scanning fluorimetry, Tm shift; 0% = protein alone, 100% = glycine-bound protein; Tm shift relative to glycine control, % at 25 µM; 340,000 compounds, 2.5% hits; AID 1259313;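 active = melting temperature shift of at least 10% of the positive control shift, at one fixed dose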
TbMetRS inhib = blocks T. brucei methionyl-tRNA synthetase activity. 360,000 compounds, 0.4% hits. inhibition, % at 11.9 µM. purified T. brucei MetRS, ATP depletion, Kinase-Glo luminescence;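 active = inhibition above a per-plate cutoff of the control wells' mean inhibition plus 3 SD, cut at about 5.5% in these data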;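 note: 0% = DMSO wells median and 100% = median of wells with control inhibitor compound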
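Test system – parasite MetRS enzyme · Reagent – substrates ATP, L-methionine and bulk Escherichia coli tRNA · Doses – 11.9 µM compound single dose, 0.9% DMSO · Times – 15 min enzyme-compound preincubation, 2 h reaction, 10 min detection, 25 °C · Signal – Kinase-Glo luminescence, ATP depletion format · Controls – DMSO-only wells as low control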
WT yeast gro inh = growth inhibition of WT yeast, mitochondrial fusion screen; mitochondrial fusion phenotypic screen, WT strain; inhibition, % at 10 µM; 190,000 compounds, 2.1% hits; in the data active = inhibition above about 58%; tested in S. cerevisiae
CHOP inhibitor = inhibitors of CHOP induction in ER stress response | CHO-K1 CHOP-promoter luciferase, tunicamycin-induced, 15-18 h | inhibition, % at 10 µM | 220,000 compounds, 3.8% hits | AID 2732;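 active = compounds that reduced the stress-induced luciferase reporter signal by more than about 70% of percent inhibition, limit read from the data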;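 note: 0% = tunicamycin plus vehicle and 100% = wells without tunicamycin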
* hit, by the source's call; / = no result given. A selection: hits, their analogues and other compounds. The true share with any hit is near 6.4%.

SMILES	EBV gp42 inh	MPTP inh	NR3A LBD binder	TbMetRS inhib	WT yeast gro inh	CHOP inhibitor
Cc1cc(NC(=O)CCCC(=O)N(CC(=O)NCCc2ccccc2)Cc2ccc(F)cc2)no1	-11.9	-1.2	-1.1	0.0	0.8	24.0
Cc1cc(F)ccc1-c1cc(C(=O)NCc2cccc(C(F)(F)F)c2)[nH]n1	/	9.4	/	-0.3	/	/
Cn1ncc2c(NCc3ccccc3)ncnc21	-6.5	-0.3	0.1	-0.5	21.4	14.4
O=C(COC(=O)c1ccc([N+](=O)[O-])s1)Nc1ccccc1	-16.7	2.0	3.9	1.2	70.4*	-25.0
C/C(CCc1ccccc1)=N\NC(=O)COc1ccccc1C	-15.3	-1.3	0.8	-0.1	5.8	7.5
CN(Cc1c(C(=O)N/N=C/c2ccccc2F)nnn1-c1nonc1N)c1ccccc1	/	-1.0	11.6*	0.1	/	/
COc1ccc(OC)c(C2NC(=O)c3sc(=S)n(-c4ccccc4)c3N2)c1 (stereo not drawn)	-17.1	1.9	1.7	0.1	8.2	90.3*
Cc1ccc(S(=O)(=O)N2CCN(c3ccnc4cc(Cl)ccc34)CC2)cc1	-4.8	23.9	-1.2	-0.6	65.5*	68.6
Cc1ccc(CNC(=O)c2nn(C)c3c2CS(=O)(=O)c2ccccc2-3)cc1	/	0.4	-0.8	0.3	/	/
COc1ccccc1N=Nc1nc(-c2ccccc2)c(-c2ccccc2)[nH]1	2.3	22.6	-14.6	0.8	64.3*	-10.3
Cc1cc(N2CCOCC2)nc(NCc2ccccc2)n1	-15.3	7.9	-1.3	1.7	5.0	33.5
CCN(/C=N/c1sc2c(c1C#N)CCCCC2)CC	-3.5	-0.3	1.4	-0.2	24.9	64.2
C/C(N)=C(/C#N)C(=O)COC(=O)C1Cc2ccccc2CN1S(C)(=O)=O (stereo not drawn)	0.6	-0.4	0.5	-0.4	-30.9	2.6
COC(=O)C1=C(C)N(C)C(C)=C(C(=O)OC)C1c1ccsc1	-6.0	1.4	12.2*	-0.7	-1.2	-7.7
Cc1ccc(-c2cc(C(=O)Nc3ccc(S(=O)(=O)Nc4ncccn4)cc3)[nH]n2)c(O)c1C	15.1	5.2	10.2*	-0.7	/	8.2
Cc1ccc2cc3c(NC(=O)C(C)C)nn(C)c3nc2c1	-2.5	0.0	-0.5	0.3	6.0	78.1*
CC(C)c1cccc(C2=CC(=O)C[C@H](c3ccc(F)cc3)C2)c1	/	8.5	-0.8	-0.4	/	/
O=C(/C=C\c1ccccc1[N+](=O)[O-])Nc1ccccc1	2.0	1.0	14.1*	-0.3	10.5	-22.2
CCOC(=O)C1CCCN(CC(O)COc2ccccc2C(C)=O)C1 (stereo not drawn)	-21.6	0.1	9.8	-0.6	10.2	23.3
c1ccc2c(c1)[nH]c1c3ccccc3sc21	-10.3	4.9	23.6*	-0.9	/	19.4
C#CCn1c(=NC(=O)c2cc(-c3cccs3)nc3ccccc23)sc2cc(S(N)(=O)=O)ccc21	-9.0	2.3	15.2*	-1.2	4.2	4.6
CCN(CCNc1ccc(Cl)cc1[N+](=O)[O-])C(=O)c1cc([N+](=O)[O-])c(N(C)C)cc1OC	-11.2	-2.2	15.7*	-0.2	21.5	7.4
OCCN(Cc1ccccc1)Cc1ccc(C(F)(F)F)cc1	-5.6	-0.1	-0.1	-0.4	-2.2	91.4*
CCCSc1cc(=O)n(-c2ccccc2)nc1C(=O)OCC	-2.7	-1.9	2.1	-0.5	-7.9	13.4
CCN(CC)c1ncnc2scc(C3COc4ccccc4O3)c12 (stereo not drawn)	11.4	2.3	3.1	-0.9	84.7*	27.6
SMILES	EBV gp42 inh	MPTP inh	NR3A LBD binder	TbMetRS inhib	WT yeast gro inh	CHOP inhibitor
Cc1ccccc1N(CC(=O)N/N=C/c1ccccc1Cl)C(=O)c1ccccc1	3.1	0.0	0.5	-1.2	2.2	73.1*
O=C(O)CCC(=O)N1CCN(S(=O)(=O)c2ccc3ccccc3c2)CC1	/	-0.8	-1.3	0.5	/	/
CN(C)C(=O)CCc1ccc2c3c([nH]c2c1)[C@]1(C)[C@@H](C(=O)N2CCOCC2)C[C@H](CC(=O)NCc2ccco2)C(=O)N1CC3	/	0.2	0.8	0.4	/	/
Cc1cc(C(=O)N2CCOCC2)n(-c2ccccc2)n1	-5.3	0.2	1.7	-0.7	3.2	33.8
CSc1ccc(CCNC(=O)C2CCCN(c3ncnc4c3nc3n4CCCCC3)C2)cc1 (stereo not drawn)	/	-1.0	-1.0	-1.0	/	/
CC(=O)c1ccc(NC(=O)c2ccc(NC(=O)CCS(=O)(=O)c3cccs3)cc2)cc1	-16.6	-0.3	20.5*	0.4	-19.6	2.6
O=C(c1ccccc1)c1ccc(OCC(O)CNCc2ccc(Cl)cc2)cc1 (stereo not drawn)	/	1.1	1.2	-0.9	/	/
O=C(COC(=O)COc1ccc(Br)cc1)NC1CCCCCC1	/	-3.2	3.7	-0.4	/	/
S=C(NCCc1ccccc1)N/N=C/c1ccccc1Cl	3.8	3.3	-0.6	-1.1	63.6*	44.2
Cc1ccc(-c2nc(NCc3ccco3)c3ccccc3n2)cc1	-13.5	23.4	8.1	-0.3	67.3*	20.1
CCOc1cc(/C=N/Nc2cccc(C(=O)O)c2)ccc1OC(=O)c1ccccc1	7.0	-0.4	-1.8	-0.1	-15.1	92.1*
COc1ccc(CC(=O)Nc2cccc(/C(C)=N/NC(=O)c3cccc([N+](=O)[O-])c3)c2)cc1	-8.2	-1.4	-6.8	-0.1	14.4	0.2
Cc1nc2cc(-c3ccccc3)sc2c(=O)n1N	-11.6	0.5	-1.2	-3.4	49.6	73.7*
COc1ccc(-c2[nH]c(-c3ccccc3)nc2SCC(=O)Nc2nccs2)cc1	-10.5	1.5	-5.5	-0.3	-0.3	-0.8
COc1ccc(-c2noc(Cc3ccc(Cl)cc3)n2)cc1OC	1.3	0.9	-3.9	-0.8	20.5	85.8*
O=C(N/N=C\c1cccnc1)c1cc(-c2ccc(Cl)s2)[nH]n1	-24.9	-1.7	22.9*	-0.5	3.2	-11.8
O=C(NC(=S)Nc1ccccc1N1CCCCC1)c1ccccc1	-0.8	-4.2	-2.4	-1.0	67.0*	47.7
CC(C)(C)NC(=S)NC(=O)C12CCC3CC(CC(C3)C1)C2	-13.7	0.9	-2.3	-0.7	73.1*	-22.7
Cc1ccc(-c2nnn(CC(=O)N(c3ccccc3)C(C(=O)NC3CCCC3)c3ccco3)n2)o1 (stereo not drawn)	-1.6	1.9	0.3	-0.6	-3.2	93.5*
O=C(C1CCC(=O)N(C2CCCC2)C1)N1CCC(Oc2cccc(F)c2)CC1 (stereo not drawn)	/	-0.1	17.9*	0.2	/	/
COc1ccc(-c2cc(C(=O)N3CCCc4ccccc43)no2)cc1	-14.0	0.4	0.6	-0.1	57.3	47.8
COc1cccc(N=Nc2c(=O)[nH]n3c(=O)cc(C)[nH]c23)c1	-6.1	0.2	-1.2	-0.1	/	34.6
CCCCN1C(=O)C(=O)N(CC(=O)Nc2sc(CC)cc2C(=O)OCC)C1=O	/	1.3	12.8*	-0.4	/	/
CCCCC(=O)NCCc1ccc(OC)cc1	-1.6	15.4	-0.8	-0.5	18.1	22.8
NC(=O)N/N=C/c1c(Sc2nnnn2-c2ccccc2)nc2ccccn2c1=O	4.0	1.7	28.7*	0.2	/	-7.2
C#CCOCCOCCOCCNc1nc(N2CCN(C(=O)[C@H](Cc3cc4ccccc4[nH]3)n3cc(C(N)CC(C)C)nn3)CC2)nc(N2CCN(C(=O)[C@H](CCC(=O)O)n3cc(C(N)[C@H](C)CC)nn3)CC2)n1 (stereo partly drawn)	-3.5	-1.7	-1.5	0.2	6.6	7.2
